Reference: ChEMBL document CHEMBL1123492, “Carboxyl-modified amino acids and peptides as protease inhibitors” (J Med Chem, 1986)
Blank lines part the entries; values can stand above or below the compound they belong to. Where a SMILES comes first, the peptide text is derived from it.

Experiments:
Chymotrypsinogen A = Chymotrypsinogen A (Bos taurus, UniProt P00766); experiment: Compound was tested for Inhibition of Chymotrypsinogen
Method in brief: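 Chymotrypsin hydrolysis of glutaryl-L-Phe p-nitroanilide followed photometrically. Km of substrate and Ki of reversible inhibitors from Lineweaver–Burk double-reciprocal plots, Ki from replots of Km(app)/Vmax vs [I]; slopes and intercepts by linear regression. Test compounds added in methanol (<5% of final volume).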

Papain = molecular target: T1, Papain (Carica papaya, UniProt P00784); experiment: Compound was tested for Inhibition of Papain
T1 sequence (P00784 whole entry): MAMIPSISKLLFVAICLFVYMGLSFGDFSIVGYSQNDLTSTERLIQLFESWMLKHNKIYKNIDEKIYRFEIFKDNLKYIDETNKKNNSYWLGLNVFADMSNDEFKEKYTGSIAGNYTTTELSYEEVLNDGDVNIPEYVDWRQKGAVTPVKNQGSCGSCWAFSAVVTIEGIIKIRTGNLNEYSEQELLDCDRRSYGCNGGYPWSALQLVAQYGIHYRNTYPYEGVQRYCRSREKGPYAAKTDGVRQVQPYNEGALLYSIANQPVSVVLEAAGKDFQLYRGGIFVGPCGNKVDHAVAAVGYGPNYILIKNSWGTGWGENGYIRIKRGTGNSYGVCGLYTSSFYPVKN
Method in brief: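 Papain activated 45 min at 25 °C in 50 mM phosphate pH 6.2 with 1 mM EDTA and 0.25 mM cysteine, made fresh daily. N-Cbz-Gly p-nitrophenyl ester hydrolysis at 25 °C read at 340 nm (Δε 6000 M⁻¹ cm⁻¹), corrected for nonenzymic hydrolysis. Compounds in acetonitrile or DMF, final <2.5% v/v. Reversible Ki by Lineweaver–Burk; irreversible Ki and k2 by Kitz–Wilson.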

[1] = Compound was tested for Inhibition of leucine aminopeptidase-C
[2] = Compound was tested for Inhibition of Leucine aminopeptidase-M
[3] = Compound was tested for Inhibition of Leucine aminopeptidase-M; NI is No inhibition at 40 mM
Dipeptidyl peptidase 1 [4] = molecular target: T2, Dipeptidyl peptidase 1 (Homo sapiens, UniProt P53634); experiment: Compound was tested for Inhibition of dipeptidyl Dipeptidyl aminopeptidase 1
T2 sequence (P53634 25-134 limits assumed): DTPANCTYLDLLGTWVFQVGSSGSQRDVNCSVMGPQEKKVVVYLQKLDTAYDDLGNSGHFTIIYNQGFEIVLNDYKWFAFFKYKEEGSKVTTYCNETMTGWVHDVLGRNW
T2 sequence (P53634 231-394 limits assumed): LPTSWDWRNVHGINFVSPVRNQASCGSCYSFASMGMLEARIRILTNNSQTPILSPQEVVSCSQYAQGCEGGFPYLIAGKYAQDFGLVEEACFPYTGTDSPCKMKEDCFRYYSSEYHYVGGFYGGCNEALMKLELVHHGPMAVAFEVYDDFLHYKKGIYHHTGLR
T2 sequence (P53634 395-463 limits assumed): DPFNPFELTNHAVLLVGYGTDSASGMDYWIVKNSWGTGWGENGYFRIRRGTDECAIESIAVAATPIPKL
Method in brief: (§1)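 Cathepsin C diluted 1:200 daily in ice-cold 50 mM citrate pH 5 with 10 mM cysteamine. Gly-Phe p-nitroanilide hydrolysis at 37 °C read at 405 nm (Δε 9900 M⁻¹ cm⁻¹), started by adding substrate to prewarmed enzyme/inhibitor. Irreversible inhibition: enzyme preincubated with varied inhibitor levels, aliquots diluted into substrate over time. k_app from ln(% activity) vs time; Ki and k2 from 1/k_app vs 1/[I].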

Dipeptidyl peptidase 1 [5] = molecular target: T2, Dipeptidyl peptidase 1; experiment: Compound was tested for Inhibition of Dipeptidyl aminopeptidase 1; method in brief: as §1

- Ki (Chymotrypsinogen A): 23 mM
SMILES: CC(=O)NC(Cc1ccccc1)C(N)=S (stereo not drawn)

- Ki (Chymotrypsinogen A): 5.3 mM
SMILES: CC(=O)NC(C#N)Cc1ccccc1 (stereo not drawn)

- Ki [1]: 26.4 mM
- Ki [2]: 67 mM
SMILES: N#CC(N)Cc1ccccc1 (stereo not drawn)

- Ki [1]: 14.1 mM
- Ki [2]: 14.8 mM
SMILES: NC(=O)C(N)Cc1ccccc1 (stereo not drawn)

- Ki (Chymotrypsinogen A): 13.9 mM
SMILES: CC(=O)NC(Cc1ccccc1)C(N)=O (stereo not drawn)

- Ki (Dipeptidyl peptidase 1 [5]): 0.0027 mM
SMILES: N#CC(Cc1ccccc1)NC(=O)CN (stereo not drawn)

- Ki (Papain): 0.0011 mM
SMILES: CC(=O)NC(Cc1ccccc1)C(=O)NCC#N (stereo not drawn)

The next lines start with the compound.

SMILES: CC(=O)NC(Cc1ccccc1)C(=O)NCC(=N)S (stereo not drawn)
- Ki (Papain): 0.095 mM

SMILES: C=CCNC(=O)C(Cc1ccccc1)NC(C)=O (stereo not drawn)
- Ki (Papain): 9.2 mM

SMILES: CS(=O)(=O)/C=C/C(N)Cc1ccccc1 (stereo not drawn)
- Ki [1]: 8.8 mM
- Ki [2]: 3.7 mM

SMILES: N=C(S)C(N)Cc1ccccc1 (stereo not drawn)
- Ki [3]: No inhibition

SMILES: COC(=O)CCCNC(=O)C(Cc1ccccc1)NC(C)=O (stereo not drawn)
- Ki (Papain): 19.5 mM

SMILES: COC(=O)/C=C/C(N)Cc1ccccc1 (stereo not drawn)
- Ki [1]: 23.7 mM
- Ki [2]: 61 mM

SMILES: COC(=O)/C=C/C(Cc1ccccc1)NC(C)=O (stereo not drawn)
- Ki (Chymotrypsinogen A): 30.8 mM

SMILES: NCC(=O)N[C@@H](Cc1ccccc1)C(N)=O (H-Gly-Phe-NH2)
- Ki (Dipeptidyl peptidase 1 [4]): 6.2 mM

SMILES: CS(=O)(=O)/C=C/C(Cc1ccccc1)NC(=O)CN (stereo not drawn)
- Ki (Dipeptidyl peptidase 1 [5]): 0.18 mM

SMILES: COC(=O)/C=C/C(Cc1ccccc1)NC(=O)CN (stereo not drawn)
- Ki (Dipeptidyl peptidase 1 [5]): 0.22 mM

SMILES: CC(=O)NC(/C=C/S(C)(=O)=O)Cc1ccccc1 (stereo not drawn)
- Ki (Chymotrypsinogen A): 29.4 mM

SMILES: CC(=O)N[C@@H](Cc1ccccc1)C(=O)NCC(N)=O (Ac-Phe-Gly-NH2)
- Ki (Papain): 4.7 mM
